Measurements: ChEMBL document CHEMBL5653622 (Oncotarget, 2016)
Active and inactive are the calls of the source. The rule behind the calls is not given here.

What was measured:
[1] = biological target: Serine/threonine-protein kinase N2 (Homo sapiens) (UniProt Q16513); experiment: Inhibition of human PRK2 assessed as remaining activity at 10 uM in presence of ATP by radiometric kinase assay relative to control
[2] = Inhibition of human CDK2/Cyclin A by FRET based Z-LYTE kinase assay
[3] = biological target: Tyrosine-protein kinase Lck (Homo sapiens) (UniProt P06239); experiment: Inhibition of human Lck assessed as remaining activity at 10 uM in presence of ATP by radiometric kinase assay relative to control
[4] = biological target: High affinity nerve growth factor receptor (Homo sapiens) (UniProt P04629); experiment: Inhibition of human TrkA assessed as remaining activity at 10 uM in presence of ATP by radiometric kinase assay relative to control
Homo sapiens = species on record: Homo sapiens; experiment: Inhibition of human AMPK at 10 uM in presence of ATP by radiometric kinase assay relative to control
[5] = biological target: Ephrin type-B receptor 2 (Homo sapiens) (UniProt P29323); experiment: Inhibition of human EPH-B2 assessed as remaining activity at 10 uM in presence of ATP by radiometric kinase assay relative to control
[6] = biological target: Tyrosine-protein kinase ABL1 (Homo sapiens) (UniProt P00519); experiment: Inhibition of human ABL assessed as remaining activity at 10 uM in presence of ATP by radiometric kinase assay relative to control
[7] = biological target: Mitogen-activated protein kinase 14 (Homo sapiens) (UniProt Q16539); experiment: Inhibition of human p38a MAPK assessed as remaining activity at 10 uM in presence of ATP by radiometric kinase assay relative to control
[8] = Half life in BALB/C mouse spleen at 10 mg/kg, iv by LC/MS-MS analysis; type: ADME, organism-based
In short: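 Female BALB/c mice received a single bolus of 10mg/kg, either i.v. or p.o. The oral vehicle was DPTW (10% DMSO, 20% PEG400, 5% Tween 80, 65% water). Plasma and spleen homogenates were extracted with methanol containing internal standards. Drug levels were measured by LC/MS-MS, and pharmacokinetic parameters were calculated from the concentration-time profiles.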

[9] = biological target: Phosphorylase b kinase gamma catalytic chain, skeletal muscle/heart isoform (Homo sapiens, UniProt Q16816); experiment: Inhibition of PHKG1 (unknown origin) by FRET based Z-LYTE kinase assay
SW-620 = experiment: Induction of apoptosis in human SW620 cells assessed as increased in cleaved PARP in presence of SN38 by Western blotting analysis; type: functional, cell-based
[10] = biological target: Tyrosine-protein kinase Yes (Homo sapiens) (UniProt P07947); experiment: Inhibition of human YES1 assessed as remaining activity at 10 uM in presence of ATP by radiometric kinase assay relative to control
[11] = biological target: MAP/microtubule affinity-regulating kinase 3 (Homo sapiens, UniProt P27448); experiment: Inhibition of human MARK3 assessed as remaining activity at 10 uM in presence of ATP by radiometric kinase assay relative to control
[12] = biological target: Serine/threonine-protein kinase BRSK2 (Homo sapiens) (UniProt Q8IWQ3); experiment: Inhibition of human BRSK2 assessed as remaining activity at 10 uM in presence of ATP by radiometric kinase assay relative to control
[13] = biological target: Homeodomain-interacting protein kinase 3 (Homo sapiens) (UniProt Q9H422); experiment: Inhibition of human HIPK3 assessed as remaining activity at 10 uM in presence of ATP by radiometric kinase assay relative to control
[14] = biological target: Ribosomal protein S6 kinase alpha-3 (Homo sapiens, UniProt P51812); experiment: Inhibition of human RSK2 by FRET based Z-LYTE kinase assay
[15] = biological target: Dual specificity protein kinase TTK (Homo sapiens) (UniProt P33981); experiment: Inhibition of human TTK assessed as remaining activity at 10 uM in presence of ATP by radiometric kinase assay relative to control
[16] = Toxicity in Emu-Myc driven transgenic mouse transplant model of B-cell lymphoma assessed as reduction in weight of lung at 150 mg/kg, po administered for 9 days; type: organism-based; details: in vivo, 216 h, time 9 day
[17] = Toxicity in Emu-Myc driven transgenic mouse transplant model of B-cell lymphoma assessed as change in body weight at 150 mg/kg, po administered for 9 days; type: organism-based; details: in vivo, 216 h, time 9 day
[18] = biological target: Serine/threonine-protein kinase Sgk1 (Homo sapiens) (UniProt O00141); experiment: Inhibition of human SGK1 assessed as remaining activity at 10 uM in presence of ATP by radiometric kinase assay relative to control
[19] = biological target: Calcium/calmodulin-dependent protein kinase type 1 (Homo sapiens) (UniProt Q14012); experiment: Inhibition of human CAMK1 assessed as remaining activity at 10 uM in presence of ATP by radiometric kinase assay relative to control
[20] = biological target: Calcium/calmodulin-dependent protein kinase kinase 2 (Homo sapiens) (UniProt Q96RR4); experiment: Inhibition of human CAMKKb assessed as remaining activity at 10 uM in presence of ATP by radiometric kinase assay relative to control
HT-29 [21] = experiment: Induction of cell cycle arrest in etoposide induced human HT-29 cells assessed as decrease in accumulation of cells at G2/M phase at 1 to 5 uM incubated for 24 hrs by BrdU and PI staining based flow cytometry analysis; type: functional; details: dose 1-5 µM
In short: (§1)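 HT29 cells exposed for 24h, stained with bromodeoxyuridine and propidium iodide, and cell-cycle distribution measured by flow cytometry.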

[22] = biological target: Ribosomal protein S6 kinase alpha-1 (Homo sapiens, UniProt Q15418); experiment: Inhibition of human RSK1 assessed as remaining activity at 10 uM in presence of ATP by radiometric kinase assay relative to control
[23] = biological target: Rho-associated protein kinase 2 (Homo sapiens) (UniProt O75116); experiment: Inhibition of human ROCK2 assessed as remaining activity at 10 uM in presence of ATP by radiometric kinase assay relative to control
[24] = biological target: Testis-specific serine/threonine-protein kinase 1 (Homo sapiens) (UniProt Q9BXA7); experiment: Inhibition of human TSSK1 assessed as remaining activity at 10 uM in presence of ATP by radiometric kinase assay relative to control
[25] = biological target: Serine/threonine-protein kinase tousled-like 1 (Homo sapiens) (UniProt Q9UKI8); experiment: Inhibition of human TLK1 assessed as remaining activity at 10 uM in presence of ATP by radiometric kinase assay relative to control
[26] = AUC (0 to infinity) in BALB/C mouse spleen at 10 mg/kg, iv by LC/MS-MS analysis; type: ADME, organism-based
[27] = biological target: Ephrin type-B receptor 1 (Homo sapiens) (UniProt P54762); experiment: Inhibition of human EPH-B1 assessed as remaining activity at 10 uM in presence of ATP by radiometric kinase assay relative to control
HT-29 [28] = experiment: Induction of cell cycle arrest in human HT-29 cells assessed as accumulation of cells at G0/G1 phase at 0.5 uM incubated for 24 hrs by BrdU and PI staining based flow cytometry analysis; type: functional; in short: as §1
[29] = biological target: Ephrin type-B receptor 3 (Homo sapiens) (UniProt P54753); experiment: Inhibition of human EPH-B3 assessed as remaining activity at 10 uM in presence of ATP by radiometric kinase assay relative to control
Chain of Ephrin type-B receptor 3 (Homo sapiens) (P54753 whole entry): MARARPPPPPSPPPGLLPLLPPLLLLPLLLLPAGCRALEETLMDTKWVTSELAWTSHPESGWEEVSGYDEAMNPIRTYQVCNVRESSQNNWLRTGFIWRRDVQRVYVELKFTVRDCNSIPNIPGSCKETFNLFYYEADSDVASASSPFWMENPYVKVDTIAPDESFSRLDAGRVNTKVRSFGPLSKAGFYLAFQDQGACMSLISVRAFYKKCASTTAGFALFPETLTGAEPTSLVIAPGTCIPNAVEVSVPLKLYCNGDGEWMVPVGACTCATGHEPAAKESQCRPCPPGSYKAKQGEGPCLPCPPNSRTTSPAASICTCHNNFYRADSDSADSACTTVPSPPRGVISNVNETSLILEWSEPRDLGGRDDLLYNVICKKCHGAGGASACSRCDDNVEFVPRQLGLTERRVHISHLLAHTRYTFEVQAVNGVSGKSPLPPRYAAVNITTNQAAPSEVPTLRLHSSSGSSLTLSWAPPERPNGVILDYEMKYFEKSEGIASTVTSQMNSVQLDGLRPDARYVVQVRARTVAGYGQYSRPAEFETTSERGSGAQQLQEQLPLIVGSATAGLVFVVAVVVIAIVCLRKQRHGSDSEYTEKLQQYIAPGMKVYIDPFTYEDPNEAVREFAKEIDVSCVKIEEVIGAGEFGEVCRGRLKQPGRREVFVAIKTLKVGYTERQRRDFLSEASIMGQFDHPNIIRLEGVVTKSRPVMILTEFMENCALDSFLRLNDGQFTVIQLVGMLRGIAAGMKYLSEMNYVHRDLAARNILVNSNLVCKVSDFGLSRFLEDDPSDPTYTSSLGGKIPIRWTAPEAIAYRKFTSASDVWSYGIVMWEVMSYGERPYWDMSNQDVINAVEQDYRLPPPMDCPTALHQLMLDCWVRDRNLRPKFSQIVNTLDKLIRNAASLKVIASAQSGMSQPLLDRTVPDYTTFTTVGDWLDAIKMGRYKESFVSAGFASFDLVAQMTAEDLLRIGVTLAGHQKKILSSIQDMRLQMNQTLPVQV

Chain of Tyrosine-protein kinase Lck (Homo sapiens) (P06239 2-509 limits assumed): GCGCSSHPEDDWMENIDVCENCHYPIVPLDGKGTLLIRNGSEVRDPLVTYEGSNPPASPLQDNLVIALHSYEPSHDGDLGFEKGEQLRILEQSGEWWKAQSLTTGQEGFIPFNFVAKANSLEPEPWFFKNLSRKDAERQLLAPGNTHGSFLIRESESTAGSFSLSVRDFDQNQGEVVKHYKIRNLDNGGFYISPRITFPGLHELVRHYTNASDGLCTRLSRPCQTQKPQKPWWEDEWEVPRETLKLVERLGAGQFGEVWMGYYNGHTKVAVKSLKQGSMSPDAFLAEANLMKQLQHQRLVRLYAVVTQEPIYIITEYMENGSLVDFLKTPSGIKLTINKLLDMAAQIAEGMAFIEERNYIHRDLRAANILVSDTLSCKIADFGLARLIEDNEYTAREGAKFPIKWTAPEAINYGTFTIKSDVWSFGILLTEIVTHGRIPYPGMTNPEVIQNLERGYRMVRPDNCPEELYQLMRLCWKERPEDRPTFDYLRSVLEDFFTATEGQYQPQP
Chain of Serine/threonine-protein kinase Sgk1 (Homo sapiens) (O00141 whole entry): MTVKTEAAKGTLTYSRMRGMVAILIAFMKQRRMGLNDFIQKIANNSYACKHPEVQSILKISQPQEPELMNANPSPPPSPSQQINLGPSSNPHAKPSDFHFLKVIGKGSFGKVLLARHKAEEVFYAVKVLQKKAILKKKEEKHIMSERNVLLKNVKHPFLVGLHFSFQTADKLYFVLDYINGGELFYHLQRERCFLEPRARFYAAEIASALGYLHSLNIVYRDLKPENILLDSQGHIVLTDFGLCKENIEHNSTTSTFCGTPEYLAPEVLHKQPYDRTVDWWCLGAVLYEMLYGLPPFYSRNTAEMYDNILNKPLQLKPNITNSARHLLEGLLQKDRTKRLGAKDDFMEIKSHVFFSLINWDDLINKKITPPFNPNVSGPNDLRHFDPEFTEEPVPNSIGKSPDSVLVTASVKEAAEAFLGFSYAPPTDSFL
Chain of Ephrin type-B receptor 1 (Homo sapiens) (P54762 whole entry): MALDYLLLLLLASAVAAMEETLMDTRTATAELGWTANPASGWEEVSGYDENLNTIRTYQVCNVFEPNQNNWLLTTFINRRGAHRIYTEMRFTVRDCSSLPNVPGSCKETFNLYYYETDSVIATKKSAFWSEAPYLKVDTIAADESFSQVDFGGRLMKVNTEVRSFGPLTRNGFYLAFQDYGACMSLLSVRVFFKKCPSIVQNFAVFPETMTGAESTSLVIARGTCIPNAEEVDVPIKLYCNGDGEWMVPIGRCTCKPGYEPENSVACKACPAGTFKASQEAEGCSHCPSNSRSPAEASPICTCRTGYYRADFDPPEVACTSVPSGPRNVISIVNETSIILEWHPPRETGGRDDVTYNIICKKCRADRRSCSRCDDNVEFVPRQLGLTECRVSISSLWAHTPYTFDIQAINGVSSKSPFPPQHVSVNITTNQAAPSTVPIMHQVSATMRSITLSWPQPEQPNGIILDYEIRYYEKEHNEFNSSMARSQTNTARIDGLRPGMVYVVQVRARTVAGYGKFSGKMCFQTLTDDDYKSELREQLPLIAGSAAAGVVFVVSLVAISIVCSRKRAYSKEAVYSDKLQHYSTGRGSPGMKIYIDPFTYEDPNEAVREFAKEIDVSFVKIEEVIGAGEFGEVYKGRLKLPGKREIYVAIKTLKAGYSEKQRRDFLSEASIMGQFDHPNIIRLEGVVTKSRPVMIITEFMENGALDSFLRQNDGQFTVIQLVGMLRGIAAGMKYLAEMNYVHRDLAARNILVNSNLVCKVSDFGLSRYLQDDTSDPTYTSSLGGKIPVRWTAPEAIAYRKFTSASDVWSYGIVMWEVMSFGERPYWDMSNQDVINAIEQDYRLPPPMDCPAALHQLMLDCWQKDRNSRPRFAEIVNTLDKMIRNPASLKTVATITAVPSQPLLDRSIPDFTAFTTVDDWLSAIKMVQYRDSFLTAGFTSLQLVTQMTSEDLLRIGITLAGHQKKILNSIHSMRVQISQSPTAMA
Chain of Ribosomal protein S6 kinase alpha-1 (Q15418 whole entry): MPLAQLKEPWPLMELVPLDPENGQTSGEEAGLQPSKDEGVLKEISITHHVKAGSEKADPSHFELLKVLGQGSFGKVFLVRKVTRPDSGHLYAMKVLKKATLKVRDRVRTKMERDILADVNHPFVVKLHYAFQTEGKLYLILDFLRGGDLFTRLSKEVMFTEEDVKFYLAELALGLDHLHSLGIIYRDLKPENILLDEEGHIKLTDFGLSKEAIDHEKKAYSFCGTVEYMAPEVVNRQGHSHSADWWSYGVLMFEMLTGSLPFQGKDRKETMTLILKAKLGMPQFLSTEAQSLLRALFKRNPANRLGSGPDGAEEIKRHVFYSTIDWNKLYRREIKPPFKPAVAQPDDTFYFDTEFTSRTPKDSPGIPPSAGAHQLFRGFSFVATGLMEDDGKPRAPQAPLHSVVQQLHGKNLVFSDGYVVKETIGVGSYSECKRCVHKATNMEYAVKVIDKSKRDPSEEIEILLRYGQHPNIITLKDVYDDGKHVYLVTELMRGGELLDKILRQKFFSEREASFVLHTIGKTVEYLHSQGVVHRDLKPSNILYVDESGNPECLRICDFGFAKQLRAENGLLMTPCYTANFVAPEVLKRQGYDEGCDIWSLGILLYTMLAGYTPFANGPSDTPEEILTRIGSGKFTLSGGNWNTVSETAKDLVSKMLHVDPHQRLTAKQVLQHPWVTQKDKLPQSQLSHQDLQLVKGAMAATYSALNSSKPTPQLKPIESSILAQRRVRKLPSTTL
Chain of Serine/threonine-protein kinase N2 (Homo sapiens) (Q16513 whole entry, looked up): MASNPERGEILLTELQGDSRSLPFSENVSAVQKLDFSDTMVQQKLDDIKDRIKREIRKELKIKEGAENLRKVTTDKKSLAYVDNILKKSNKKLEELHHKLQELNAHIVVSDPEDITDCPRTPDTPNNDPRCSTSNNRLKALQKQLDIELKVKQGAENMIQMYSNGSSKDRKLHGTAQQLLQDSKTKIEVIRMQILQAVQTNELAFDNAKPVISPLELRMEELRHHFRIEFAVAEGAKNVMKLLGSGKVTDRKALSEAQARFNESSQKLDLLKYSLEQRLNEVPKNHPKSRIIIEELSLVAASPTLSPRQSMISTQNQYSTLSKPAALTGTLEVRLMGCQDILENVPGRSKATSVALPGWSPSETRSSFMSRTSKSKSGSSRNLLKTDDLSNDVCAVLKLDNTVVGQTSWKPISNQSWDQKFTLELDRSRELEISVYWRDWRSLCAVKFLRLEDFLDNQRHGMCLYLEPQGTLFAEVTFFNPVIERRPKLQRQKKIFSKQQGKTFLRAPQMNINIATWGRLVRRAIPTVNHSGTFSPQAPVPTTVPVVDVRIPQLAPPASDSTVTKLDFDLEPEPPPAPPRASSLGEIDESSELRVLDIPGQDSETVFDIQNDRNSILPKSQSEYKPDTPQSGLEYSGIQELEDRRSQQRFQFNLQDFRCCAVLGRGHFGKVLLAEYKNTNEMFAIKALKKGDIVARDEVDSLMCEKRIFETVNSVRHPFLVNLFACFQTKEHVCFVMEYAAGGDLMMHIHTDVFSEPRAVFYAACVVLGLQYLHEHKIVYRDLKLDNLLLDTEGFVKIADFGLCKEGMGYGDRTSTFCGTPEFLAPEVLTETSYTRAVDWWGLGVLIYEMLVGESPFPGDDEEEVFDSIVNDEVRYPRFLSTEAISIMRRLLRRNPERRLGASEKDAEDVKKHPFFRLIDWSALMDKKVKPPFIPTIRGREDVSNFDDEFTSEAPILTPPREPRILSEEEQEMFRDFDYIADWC
Chain of Calcium/calmodulin-dependent protein kinase type 1 (Homo sapiens) (Q14012 whole entry, looked up): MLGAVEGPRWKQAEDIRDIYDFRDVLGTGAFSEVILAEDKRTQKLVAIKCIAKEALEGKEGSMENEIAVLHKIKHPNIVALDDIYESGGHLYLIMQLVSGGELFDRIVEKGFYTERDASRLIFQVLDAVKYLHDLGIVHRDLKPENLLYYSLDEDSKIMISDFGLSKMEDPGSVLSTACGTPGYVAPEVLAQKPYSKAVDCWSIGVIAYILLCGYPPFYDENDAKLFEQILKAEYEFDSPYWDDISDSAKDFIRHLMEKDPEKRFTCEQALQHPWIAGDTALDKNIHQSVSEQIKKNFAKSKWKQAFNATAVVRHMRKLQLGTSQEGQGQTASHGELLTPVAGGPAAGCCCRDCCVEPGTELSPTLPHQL

Structure (SMILES): N#Cc1cnc(Nc2cc(NC[C@H]3CNCCO3)c(C(F)(F)F)cn2)cn1 [SRA-737]
- Activity [1]: 67%
- IC50 [2]: 3.85 µM
- Activity [3]: 78%
- Activity [4]: 31%
- inhibition (Homo sapiens): 68%
- Activity [5]: 102%
- Activity [6]: 93%
- Activity [7]: 120%
- half-life [8]: 2.76 h
- IC50 [9]: 3.47 µM
- Activity (SW-620): Active
- Activity [10]: 65%
- Activity [11]: 13%
- Activity [12]: 35%
- Activity [13]: 124%
- IC50 [14]: 0.361 µM
- Activity [15]: 36%
- Activity [16]: Toxic
- Activity [17]: Non-Toxic
- Activity [18]: 87%
- Activity [19]: 69%
- Activity [20]: 73%
- Activity (HT-29 [21]): Active
- Activity [22]: 7%
- Activity [23]: 95%
- Activity [24]: 53%
- Activity [25]: 59%
- AUC(0-inf) [26]: 262 µM·h
- Activity [27]: 111%
- Activity (HT-29 [28]): Active
- Activity [29]: 93%
